# Source: ChEMBL document CHEMBL3797085, “Structure-Based Design and Synthesis of Novel Inhibitors Targeting HDAC8 from Schistosoma mansoni for the Treatment of Schistosomiasis” (J Med Chem, 2016)
# Test system: Schistosoma mansoni
# Experiment: Antiparasitic activity against schistosomula stage of Schistosoma mansoni assessed as parasite viability at 10 uM after 48 hrs by Alamar Blue assay relative to control
# Type: functional
# Settings: not given; call rule not given here
# Procedure, shortened: (§1)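 Mechanically transformed S. mansoni schistosomula, 100 per well, in Medium 199 with 10% FCS, penicillin, streptomycin and rifampicin, held 3 h at 37°C/5% CO2 before use. […] Resazurin added at 48 h; fluorescence (ex 530/em 590 nm) read 24 h later, corrected for drug-medium background. Ethanol-killed larvae as dead control. Triplicate wells, two biological replicates.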
row,Structure (SMILES),Activity [%]
1,O=C(NO)c1cccc(NC2CCCCC2)c1,82.7
2,O=C(NO)c1ccc(Cl)c(NC(=O)c2ccc([N+](=O)[O-])cc2)c1,85.3
3,COc1ccc(Cn2ccc3ccc(C(=O)NO)cc32)cc1,70.6
4,COc1ccc(C(=O)NO)cc1NC(=O)c1cccc(-c2ccccc2)c1,58.8
5,CCOc1ccc(C(=O)NO)cc1NC(=O)c1ccccc1,89.7
6,O=C(NO)c1ccc(Cl)c(NC(=O)c2ccccc2)c1,84.7
7,O=C(NO)c1ccc2ccccc2n1,95.6
8,O=C(NO)c1cccc(NC(=O)c2ccccc2)c1,79.2
9,O=C(C1CCCCC1)N1CC(=O)N2CCc3ccccc3C2C1 (configuration not stated) [PRAZIQUANTEL],92

# Test system: Schistosoma mansoni
# Experiment: Antiparasitic activity against schistosomula stage of Schistosoma mansoni assessed as parasite viability at 20 uM after 48 hrs by Alamar Blue assay relative to control
# Type: functional
# Settings: not given
# Procedure, shortened: as §1
row,Structure (SMILES),Activity [%]
1,O=C(NO)c1ccc(Cl)c(NC(=O)c2ccc([N+](=O)[O-])cc2)c1,68.1
2,COc1ccc(Cn2ccc3ccc(C(=O)NO)cc32)cc1,62.3
3,COc1ccc(C(=O)NO)cc1NC(=O)c1cccc(-c2ccccc2)c1,57
4,O=C(NO)c1cccc(NC(=O)c2ccccc2)c1,75.6
5,O=C(C1CCCCC1)N1CC(=O)N2CCc3ccccc3C2C1 (configuration not stated) [PRAZIQUANTEL],89

# Test system: not listed separately
# Experiment: Cytotoxicity against HEK293 cells assessed as cell viability at 50 uM after 24 hrs by Alamar Blue assay relative to control
# Type: cell-based
# Settings: human, read-out: Activity
# Procedure, shortened: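 AlamarBlue added after 24 h, incubated a further 21 h; resorufin fluorescence ex 560/em 590 nm. Triplicates; viability relative to untreated cells; daunorubicin positive control.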
row,Structure (SMILES),"viability at 24 h, 50 µM [%]"
1,O=C(NO)c1cccc(NC2CCCCC2)c1,70.7
2,O=C(NO)c1ccc(Cl)c(NC(=O)c2ccc([N+](=O)[O-])cc2)c1,79.1
3,CCCOc1ccc(C(=O)NO)cc1NC(=O)c1ccccc1,97.4
4,COc1ccc(C(=O)NO)cc1NC(=O)c1cccc(-c2ccccc2)c1,76.2
5,CCOc1ccc(C(=O)NO)cc1NC(=O)c1ccccc1,70.4
6,O=C(NO)c1ccc(Cl)c(NC(=O)c2ccccc2)c1,72.2
7,CCOc1ccc(C(=O)Nc2cc(C(=O)NO)ccc2OC)cc1,87.7
8,O=C(NO)c1ccc2ccccc2n1,73.3
9,COC(=O)c1ccc(OC)c(NC(=O)c2ccc(-c3ccccc3)cc2)c1,47.2
10,COc1ccc(C(=O)NO)cc1NC(=O)c1ccc(Cl)cc1,92.6

# Target: T1, Histone deacetylase 8 (Schistosoma mansoni, UniProt A5H660)
# T1 sequence (A5H660 whole entry): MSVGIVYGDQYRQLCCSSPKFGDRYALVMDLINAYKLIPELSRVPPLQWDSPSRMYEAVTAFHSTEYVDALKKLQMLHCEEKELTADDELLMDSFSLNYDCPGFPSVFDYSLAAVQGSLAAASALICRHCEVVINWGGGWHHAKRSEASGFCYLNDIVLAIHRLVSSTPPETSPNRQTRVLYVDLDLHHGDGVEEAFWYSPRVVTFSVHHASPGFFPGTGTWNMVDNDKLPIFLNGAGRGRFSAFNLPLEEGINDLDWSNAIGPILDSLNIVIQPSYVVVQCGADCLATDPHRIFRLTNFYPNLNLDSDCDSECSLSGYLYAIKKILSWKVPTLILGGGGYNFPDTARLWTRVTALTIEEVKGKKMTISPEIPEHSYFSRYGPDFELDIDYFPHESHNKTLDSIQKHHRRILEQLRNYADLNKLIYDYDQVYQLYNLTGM
# Experiment: Inhibition of recombinant Schistosoma mansoni HDAC8 expressed in Escherichia coli using Fluor de Lys as substrate preincubated for 90 mins followed by BML-KI176 addition measured after 45 mins by fluorescence assay
# Settings: not given
# Procedure, shortened: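 smHDAC8 produced in E. coli. Fluor de Lys kit: compound, Fluor de Lys-HDAC8 substrate (50 µM) and enzyme incubated 90 min at 37°C, then Developer II for 45 min at 30°C. Reaction stopped with trichostatin A (2 µM). Fluorescence read at ex 390/em 460 nm. IC50 given as mean ± S.E.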
row,Structure (SMILES),IC50
1,COc1ccc(C(=O)O)cc1NC(=O)c1ccc(-c2ccccc2)cc1,Not Active
2,COC(=O)c1ccc(OC)c(NC(=O)c2ccc(-c3ccccc3)cc2)c1,Not Active

# Same assay, conditions: read-out: IC50
row,Structure (SMILES),IC50 [nM]
1,O=C(NO)c1cccc(NC2CCCCC2)c1,3630
2,O=C(NO)c1ccc(Cl)c(NC(=O)c2ccc([N+](=O)[O-])cc2)c1,394
3,COc1ccc(Cn2ccc3ccc(C(=O)NO)cc32)cc1,436
4,CCCOc1ccc(C(=O)NO)cc1NC(=O)c1ccccc1,267
5,COc1ccc(C(=O)NO)cc1NC(=O)c1cccc(-c2ccccc2)c1,290
6,CC1Sc2ccc(C(=O)NO)cc2NC1=O (configuration not stated),1480
7,CCOc1ccc(C(=O)NO)cc1NC(=O)c1ccccc1,129
8,O=C(NO)c1ccc(Cl)c(NC(=O)c2ccccc2)c1,67
9,CCOc1ccc(C(=O)Nc2cc(C(=O)NO)ccc2OC)cc1,305
10,O=C(NO)c1ccc2ccccc2n1,8200
11,COc1ccc(C(=O)NO)cc1OCc1ccccc1,268
12,O=C(NO)c1cccc(NC(=O)c2ccccc2)c1,468
13,O=C1CCSc2ccc(C(=O)NO)cc2N1,1220
14,O=C(NO)c1ccc(Cl)c(NC(=O)c2ccc(Oc3ccccc3)cc2)c1,979
15,COc1ccc(C(=O)NO)cc1NC(=O)c1ccc(Cl)cc1,146

# Target: T2, Histone deacetylase 8 (Homo sapiens, UniProt Q9BY41)
# T2 sequence (Q9BY41 whole entry): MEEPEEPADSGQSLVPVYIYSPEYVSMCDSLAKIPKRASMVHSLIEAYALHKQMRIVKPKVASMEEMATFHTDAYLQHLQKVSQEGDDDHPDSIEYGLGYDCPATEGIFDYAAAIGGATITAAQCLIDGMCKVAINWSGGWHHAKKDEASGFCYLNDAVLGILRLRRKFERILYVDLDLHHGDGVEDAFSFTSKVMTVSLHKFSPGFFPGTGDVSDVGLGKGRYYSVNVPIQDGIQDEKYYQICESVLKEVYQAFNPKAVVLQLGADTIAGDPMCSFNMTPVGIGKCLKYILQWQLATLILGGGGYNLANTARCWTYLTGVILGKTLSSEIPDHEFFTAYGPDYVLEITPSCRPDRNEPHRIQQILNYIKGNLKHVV
# Experiment: Inhibition of recombinant human HDAC8 using Fluor de Lys as substrate preincubated for 90 mins followed by BML-KI176 addition measured after 45 mins by fluorescence assay
# Settings: not given
row,Structure (SMILES),IC50
1,COc1ccc(C(=O)O)cc1NC(=O)c1ccc(-c2ccccc2)cc1,Not Active
2,COC(=O)c1ccc(OC)c(NC(=O)c2ccc(-c3ccccc3)cc2)c1,Not Active

# Same assay, conditions: read-out: IC50
row,Structure (SMILES),IC50 [nM]
1,O=C(NO)c1cccc(NC2CCCCC2)c1,830
2,CC1Sc2ccc(C(=O)NO)cc2NC1=O (configuration not stated),970
3,CCOc1ccc(C(=O)NO)cc1NC(=O)c1ccccc1,172
4,O=C(NO)c1ccc(Cl)c(NC(=O)c2ccccc2)c1,120
5,CCOc1ccc(C(=O)Nc2cc(C(=O)NO)ccc2OC)cc1,438
6,O=C(NO)c1ccc2ccccc2n1,582
7,O=C(NO)c1cccc(NC(=O)c2ccccc2)c1,582
8,O=C1CCSc2ccc(C(=O)NO)cc2N1,620
9,O=C(NO)c1ccc(Cl)c(NC(=O)c2ccc(Oc3ccccc3)cc2)c1,1080
10,COc1ccc(C(=O)NO)cc1NC(=O)c1ccc(Cl)cc1,240

# Target: Histone deacetylase 1 (Homo sapiens, UniProt Q13547)
# Sequence (Q13547 whole entry): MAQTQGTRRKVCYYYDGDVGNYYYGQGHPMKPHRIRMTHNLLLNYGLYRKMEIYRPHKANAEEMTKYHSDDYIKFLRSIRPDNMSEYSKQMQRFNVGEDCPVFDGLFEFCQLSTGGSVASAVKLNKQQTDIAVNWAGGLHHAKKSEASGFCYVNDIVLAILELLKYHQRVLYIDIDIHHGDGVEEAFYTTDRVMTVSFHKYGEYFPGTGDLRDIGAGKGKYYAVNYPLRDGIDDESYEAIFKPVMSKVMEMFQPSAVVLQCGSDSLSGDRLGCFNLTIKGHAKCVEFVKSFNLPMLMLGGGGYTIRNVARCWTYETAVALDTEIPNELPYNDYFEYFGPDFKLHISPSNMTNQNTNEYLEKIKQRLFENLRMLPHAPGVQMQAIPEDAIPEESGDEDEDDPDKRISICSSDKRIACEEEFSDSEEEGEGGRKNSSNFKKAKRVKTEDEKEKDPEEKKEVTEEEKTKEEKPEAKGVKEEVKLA
# Experiment: Inhibition of recombinant human HDAC1 using Cbz-(Ac)Lys-AMC as substrate preincubated for 90 mins followed by trypsin addition measured after 20 mins by fluorescence assay
# Settings: not given
row,Structure (SMILES),IC50
1,COc1ccc(C(=O)O)cc1NC(=O)c1ccc(-c2ccccc2)cc1,Not Active
2,COC(=O)c1ccc(OC)c(NC(=O)c2ccc(-c3ccccc3)cc2)c1,Not Active

# Same assay, conditions: read-out: IC50
row,Structure (SMILES),IC50 [nM]
1,O=C(NO)c1cccc(NC2CCCCC2)c1,130000
2,CC1Sc2ccc(C(=O)NO)cc2NC1=O (configuration not stated),27500
3,CCOc1ccc(C(=O)NO)cc1NC(=O)c1ccccc1,4600
4,O=C(NO)c1ccc(Cl)c(NC(=O)c2ccccc2)c1,11600
5,CCOc1ccc(C(=O)Nc2cc(C(=O)NO)ccc2OC)cc1,4400
6,O=C1CCSc2ccc(C(=O)NO)cc2N1,9800
7,O=C(NO)c1ccc(Cl)c(NC(=O)c2ccc(Oc3ccccc3)cc2)c1,8500
8,COc1ccc(C(=O)NO)cc1NC(=O)c1ccc(Cl)cc1,2900

# Target: T3, Protein deacetylase HDAC6 (Homo sapiens, UniProt Q9UBN7)
# T3 sequence (Q9UBN7 whole entry): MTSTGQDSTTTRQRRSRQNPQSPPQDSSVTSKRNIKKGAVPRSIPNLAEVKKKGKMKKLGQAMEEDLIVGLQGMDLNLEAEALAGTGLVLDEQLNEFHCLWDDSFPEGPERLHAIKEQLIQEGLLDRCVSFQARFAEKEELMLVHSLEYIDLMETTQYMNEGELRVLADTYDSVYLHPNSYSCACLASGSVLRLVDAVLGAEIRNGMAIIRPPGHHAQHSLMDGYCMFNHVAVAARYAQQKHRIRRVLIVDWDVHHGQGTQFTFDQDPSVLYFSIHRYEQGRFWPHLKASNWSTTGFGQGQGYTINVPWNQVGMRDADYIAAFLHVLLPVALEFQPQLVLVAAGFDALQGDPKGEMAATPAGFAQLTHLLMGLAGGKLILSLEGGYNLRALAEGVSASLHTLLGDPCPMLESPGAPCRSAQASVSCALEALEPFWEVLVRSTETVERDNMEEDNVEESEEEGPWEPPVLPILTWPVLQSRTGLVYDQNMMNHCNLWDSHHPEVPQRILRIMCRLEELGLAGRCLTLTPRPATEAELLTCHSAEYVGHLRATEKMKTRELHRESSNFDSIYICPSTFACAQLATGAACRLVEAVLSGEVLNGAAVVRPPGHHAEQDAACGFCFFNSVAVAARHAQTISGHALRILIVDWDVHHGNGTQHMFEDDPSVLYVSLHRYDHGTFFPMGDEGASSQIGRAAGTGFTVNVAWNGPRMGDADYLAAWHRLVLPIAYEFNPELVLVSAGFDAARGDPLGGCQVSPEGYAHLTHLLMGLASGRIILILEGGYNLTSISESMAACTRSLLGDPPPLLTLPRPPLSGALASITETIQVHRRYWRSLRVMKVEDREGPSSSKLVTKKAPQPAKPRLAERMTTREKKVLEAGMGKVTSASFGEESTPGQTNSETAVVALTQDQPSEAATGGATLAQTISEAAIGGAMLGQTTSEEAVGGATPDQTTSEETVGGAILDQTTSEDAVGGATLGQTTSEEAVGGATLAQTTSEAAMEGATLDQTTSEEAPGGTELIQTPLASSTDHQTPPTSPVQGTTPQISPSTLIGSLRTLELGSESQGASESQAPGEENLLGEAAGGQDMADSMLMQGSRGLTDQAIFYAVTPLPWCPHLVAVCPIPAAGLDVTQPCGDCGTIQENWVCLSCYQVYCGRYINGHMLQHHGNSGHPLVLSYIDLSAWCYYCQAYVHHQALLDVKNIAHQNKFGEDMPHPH
# Experiment: Inhibition of recombinant human HDAC6 using Cbz-(Ac)Lys-AMC as substrate preincubated for 90 mins followed by trypsin addition measured after 20 mins by fluorescence assay
# Settings: not given
row,Structure (SMILES),IC50
1,COc1ccc(C(=O)O)cc1NC(=O)c1ccc(-c2ccccc2)cc1,Not Active
2,COC(=O)c1ccc(OC)c(NC(=O)c2ccc(-c3ccccc3)cc2)c1,Not Active

# Same assay, conditions: read-out: IC50
row,Structure (SMILES),IC50 [nM]
1,CC1Sc2ccc(C(=O)NO)cc2NC1=O (configuration not stated),3600
2,CCOc1ccc(C(=O)NO)cc1NC(=O)c1ccccc1,1300
3,O=C(NO)c1ccc(Cl)c(NC(=O)c2ccccc2)c1,120
4,CCOc1ccc(C(=O)Nc2cc(C(=O)NO)ccc2OC)cc1,1000
5,O=C1CCSc2ccc(C(=O)NO)cc2N1,1300
6,O=C(NO)c1ccc(Cl)c(NC(=O)c2ccc(Oc3ccccc3)cc2)c1,150
7,COc1ccc(C(=O)NO)cc1NC(=O)c1ccc(Cl)cc1,900
